# Test results taken from ChEMBL document CHEMBL4831547, “DNDI-6148: A Novel Benzoxaborole Preclinical Candidate for the Treatment of Visceral Leishmaniasis” (J Med Chem, 2021).
# Assays:
# [1] = Selectivity index, ratio of CC50 for human MRC5 cells to EC50 for Leishmania infantum MHOM/MA(BE)/67/ITMAP263; assay type: toxicity; conditions: read-out: Ratio CC50/EC50
# [2] = Drug metabolism in hamster assessed as M12 metabolite formation; assay type: ADME, Mesocricetus auratus
# [3] = Drug metabolism in dog assessed as M12 metabolite formation; assay type: ADME, Canis lupus familiaris
# [4] = Drug metabolism in mouse assessed as M12 metabolite formation; assay type: ADME
# [5] = Drug metabolism in human assessed as M12 metabolite formation; assay type: ADME
# [6] = Drug metabolism in rat assessed as M12 metabolite formation; assay type: ADME
# [7] = Genotoxicity in Salmonella typhimurium TA100 over 1 to 1000 ug in presence of S9 fraction by Ames test; assay type: toxicity, subcellular; conditions: salmonella enterica subsp. enterica serovar typhimurium, dose 1-1000 µg
# Procedure, shortened: (§1)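 Mini-Ames reverse mutation screen in S. typhimurium TA98 and TA100, run with and without induced rat liver S9. Doses were 1.5, 4, 10, 25, 64, 160, 400 and 1000 μg per well. Positive controls were 2-aminoanthracene, 2-nitrofluorene and sodium azide; DMSO was the negative control.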
# [8] = Genotoxicity in Salmonella typhimurium TA98 over 1 to 1000 ug in absence of S9 fraction by Ames test; assay type: toxicity; conditions: salmonella enterica subsp. enterica serovar typhimurium, dose 1-1000 µg; procedure, shortened: as §1
# [9] = Drug metabolism in dog liver microsomes at 10 uM incubated for 60 mins by LC-UV/MS analysis; assay type: ADME, Canis lupus familiaris, Microsome; conditions: 1 h
# Procedure, shortened: (§2)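 Incubated at 10 μM with liver microsomes (1 mg/mL) from Beagle dog or Sprague-Dawley rat for 60 min. Reactions were stopped by precipitation with formic acid/acetonitrile, and metabolites were identified by LC-UV-MSn (n = 1–2).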
# [10] = Toxicity in Sprague-Dawley rat at 50 mg/kg administered daily for 14 days; assay type: organism-based; conditions: in vivo, 336 h, time 14 day
# Procedure, shortened: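 Exploratory 14-day toxicology study with daily dosing in male and female Sprague-Dawley rats.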
# [11] = Drug metabolism in Sprague-Dawley rat liver microsomes at 10 uM incubated for 60 mins by LC-UV/MS analysis; assay type: ADME, Microsome; conditions: 1 h; procedure, shortened: as §2
# [12] = Drug metabolism in human liver microsomes at 10 uM incubated for 60 mins by LC-UV/MS analysis; assay type: ADME, Microsome; conditions: 1 h
# [13] = Clearance in human; assay type: ADME
# [14] = Genotoxicity in Salmonella typhimurium TA98 over 1 to 1000 ug in presence of S9 fraction by Ames test; assay type: toxicity, subcellular; conditions: salmonella enterica subsp. enterica serovar typhimurium, dose 1-1000 µg; procedure, shortened: as §1
# [15] = Genotoxicity in Salmonella typhimurium TA100 over 1 to 1000 ug in absence of S9 fraction by Ames test; assay type: toxicity; conditions: salmonella enterica subsp. enterica serovar typhimurium, dose 1-1000 µg; procedure, shortened: as §1
# [16] = Permeability of compound in dog MDCK-MDR1 cells at 2 uM after 150 min by LC-MS/MS analysis; assay type: ADME, cell-based, Canis lupus familiaris; conditions: mdck-mdr1, 2.5 h
# Procedure, shortened: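 Bidirectional MDCK-MDR1 monolayer permeability. A→B and B→A transport was measured in triplicate over 150 min at 37 °C, 5% CO2, and quantified by LC-MS/MS as analyte/internal standard peak-area ratio.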
smiles,measurement,setting,value
O=C(Nc1ccc2c(c1)B(O)OC2)c1ccc(F)cc1C(F)(F)F,selectivity ratio,[1],> 24
O=C(Nc1ccc2c(c1)B(O)OC2)c1cn(-c2ccccn2)nn1,selectivity ratio,[1],30
Cc1c(C(=O)Nc2ccc3c(c2)B(O)OC3)cnn1CCC(F)(F)F,selectivity ratio,[1],> 5
Cc1nn(-c2ccccn2)cc1C(=O)Nc1ccc2c(c1)B(O)OC2,selectivity ratio,[1],> 11
O=C(Nc1ccc2c(c1)B(O)OC2)c1cn(-c2ccc(Cl)cc2)nc1C(F)(F)F,selectivity ratio,[1],2
Cn1nc(C(=O)Nc2ccc3c(c2)B(O)OC3)cc1-c1ccccn1,selectivity ratio,[1],31
Cc1cccc(-n2ncc(C(=O)Nc3ccc4c(c3)B(O)OC4)c2C)n1,selectivity ratio,[1],25
O=C(Nc1ccc2c(c1)B(O)OC2)c1nnc(-c2ccccn2)o1,selectivity ratio,[1],> 32
COc1cccc(-n2ncc(C(=O)Nc3ccc4c(c3)B(O)OC4)c2C)n1,selectivity ratio,[1],31
O=C(Nc1ccc2c(c1)B(O)OC2)c1cn(C2CCOCC2)nc1C(F)(F)F,selectivity ratio,[1],> 21
O=C(Nc1ccc2c(c1)B(O)OC2)c1cc(-c2ccccn2)n[nH]1,selectivity ratio,[1],8
Cn1nc(-c2ccccn2)cc1C(=O)Nc1ccc2c(c1)B(O)OC2,selectivity ratio,[1],> 2
O=C(Nc1ccc2c(c1)B(O)OC2)c1cn(CC(F)(F)F)nc1C(F)(F)F,selectivity ratio,[1],> 40
O=C(Nc1ccc2c(c1)B(O)OC2)c1cn(-c2ccccn2)nc1C(F)(F)F,selectivity ratio,[1],1.6
Cc1c(C(=O)Nc2ccc3c(c2)B(O)OC3)cnn1-c1ccccn1,selectivity ratio,[1],15
O=C(Nc1ccc2c(c1)B(O)OC2)c1cn(CCC(F)(F)F)nc1C(F)(F)F,selectivity ratio,[1],38
Cc1cccc(-n2nnc(C(=O)Nc3ccc4c(c3)B(O)OC4)c2C)n1,selectivity ratio,[1],> 10
COc1cccc(-n2nnc(C(=O)Nc3ccc4c(c3)B(O)OC4)c2C)n1,selectivity ratio,[1],> 80
Cc1c(-c2ccccn2)coc1C(=O)Nc1ccc2c(c1)B(O)OC2,Drug metabolism,[2],Metabolite_Detected
same,Drug metabolism,[3],Metabolite_Detected
same,Drug metabolism,[4],Metabolite_Detected
same,Drug metabolism,[5],Metabolite_Detected
same,Drug metabolism,[6],Metabolite_Detected
same,selectivity ratio,[1],37
Cc1c(C(=O)Nc2ccc3c(c2)B(O)OC3)nnn1-c1cccnc1,selectivity ratio,[1],> 1.8
Cc1c(C(=O)Nc2ccc3c(c2)B(O)OC3)nnn1-c1ccccc1,selectivity ratio,[1],> 1.7
O=C(Nc1ccc2c(c1)B(O)OC2)c1cn(C2CCC2)nc1C(F)(F)F,selectivity ratio,[1],53
O=C(Nc1ccc2c(c1)B(O)OC2)c1cn(C(F)(F)F)nc1C(F)(F)F,selectivity ratio,[1],> 31
Cc1nn(C2CCC2)cc1C(=O)Nc1ccc2c(c1)B(O)OC2,selectivity ratio,[1],> 4
COc1ccccc1-n1cc(C(=O)Nc2ccc3c(c2)B(O)OC3)c(C)n1,selectivity ratio,[1],7.3
Cc1oc(C(=O)Nc2ccc3c(c2)B(O)OC3)cc1-c1ccccn1,selectivity ratio,[1],18
Cc1c(-c2ccccn2)csc1C(=O)Nc1ccc2c(c1)B(O)OC2,selectivity ratio,[1],4
Cc1c(C(=O)Nc2ccc3c(c2)B(O)OC3)nnn1-c1ccccn1,Activity,[7],Non-Toxic
same,Activity,[8],Non-Toxic
same,Drug metabolism,[9],Metabolite_Notdetected
same,Activity,[10],Non-Toxic
same,Drug metabolism,[11],Metabolite_Notdetected
same,selectivity ratio,[1],> 39
same,Drug metabolism,[12],Metabolite_Notdetected
same,clearance,[13],1 mL/min/kg
same,Activity,[14],Non-Toxic
same,Activity,[15],Non-Toxic
same,permeability,[16],Permeable
Cc1nn(CCC(F)(F)F)cc1C(=O)Nc1ccc2c(c1)B(O)OC2,selectivity ratio,[1],> 11
CCCCCCCCCCCCCCCCOP(=O)([O-])OCC[N+](C)(C)C [MILTEFOSINE],selectivity ratio,[1],> 6.2
